# Bioassay records: PubChem BioAssay, The Scripps Research Institute Molecular Screening Center
# An excerpt weighted towards active compounds, which were near 1.9% of everything screened.
# M5 ag = human M5 muscarinic receptor agonists, primary screen, CHO-K1 cells, Fluo-8 calcium fluorescence. Muscarinic acetylcholine receptor M5 (Homo sapiens), P08912. CHO-K1 hM5 cells; 0% DMSO wells, 100% maximal acetylcholine response. activation, % at 3 µM. hit rate 0.19% among 360,000;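 active = activation above the run's mean over test compounds plus 3 SD, cut at about 23% in these data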;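 note: signal is peak over basal fluorescence ratio across the kinetic read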
# M5 PAM = human M5 muscarinic receptor positive allosteric modulators, primary screen, CHO-K1 cells, Fluo-8 calcium fluorescence | Muscarinic acetylcholine receptor M5 (Homo sapiens), P08912 | CHO-K1 hM5, ACh EC20 PAM; 0% = ACh EC20, 100% = ACh EC100 | activation, % at 3 µM | hit rate 0.3% among 360,000;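 active = activation above the run cutoff, the mean activation of all test compounds plus 3 SD, cut at about 18% in these data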
#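 System: CHO-K1 cell line with stable human muscarinic M5 receptor expression | Also added: EC20 acetylcholine as agonist stimulus | Compound: One concentration, 3 µM final (nominal) | Timing: Fluo-8 loading 80 min at 37 °C plus 30 min room temperature | Measured by: Fluo-8 calcium dye fluorescence, kinetic read | Read-out basis: % activation, ACh-normalized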
# CHRM4 antagonist = human M4 muscarinic receptor antagonists, primary screen, CHO cells, Fluo-8 calcium fluorescence. Muscarinic acetylcholine receptor M4 (Homo sapiens), P08173. CHO-hM4 cells, ACh EC80. inhibition, % at 3 µM. hit rate 0.73% among 360,000. AID 624125, 2012;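 active = inhibition above its plate's cutoff, the mean inhibition of sample wells plus 3 SD, cut at about 27% in these data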;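 note: 0% = acetylcholine EC80 with DMSO and 100% = DMSO without agonist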
# Target sequence (P08173 whole entry, looked up): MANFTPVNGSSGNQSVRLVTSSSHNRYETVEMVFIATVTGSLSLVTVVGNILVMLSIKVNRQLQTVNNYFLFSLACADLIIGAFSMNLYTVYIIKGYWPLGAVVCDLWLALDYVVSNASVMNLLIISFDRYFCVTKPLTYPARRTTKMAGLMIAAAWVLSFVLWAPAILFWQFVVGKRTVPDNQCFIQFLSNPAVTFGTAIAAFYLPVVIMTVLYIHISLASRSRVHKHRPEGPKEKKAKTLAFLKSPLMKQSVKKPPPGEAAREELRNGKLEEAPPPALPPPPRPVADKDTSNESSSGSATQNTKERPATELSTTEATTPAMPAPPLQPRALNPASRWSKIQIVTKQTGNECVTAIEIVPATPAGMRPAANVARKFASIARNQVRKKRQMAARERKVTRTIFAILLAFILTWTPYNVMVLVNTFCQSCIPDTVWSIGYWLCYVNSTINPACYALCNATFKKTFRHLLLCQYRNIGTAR
# CHRM4 PAM = human M4 muscarinic receptor positive allosteric modulators, primary screen, CHO-K1 cells, Fluo-8 calcium fluorescence; Muscarinic acetylcholine receptor M4 (Homo sapiens), P08173; CHO-K1 hM4/Gqi5, ACh EC20; 0% = ACh EC20, 100% = maximal ACh; activation, % at 3 µM; hit rate 0.4% among 360,000; AID 624126, 2012;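 active = activation above its plate's cutoff, the mean activation of sample wells plus 3 SD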
# CHRM5 antagonist = human M5 muscarinic receptor antagonists, primary screen, CHO cells, Fluo-8 calcium fluorescence | Muscarinic acetylcholine receptor M5 (Homo sapiens), P08912 | CHO-hM5 cells, ACh EC80 | inhibition, % at 3 µM | hit rate 0.59% among 360,000;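 active = inhibition above a per-plate cutoff, the mean of that plate's test compounds plus 3 SD, cut at about 27% in these data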;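 note: 0% = acetylcholine EC80 with DMSO and 100% = DMSO without agonist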
# CHRM4 agonist = human M4 muscarinic receptor agonists, primary screen, CHO-K1 cells, Fluo-8 calcium fluorescence | CHO-K1 hM4/Gqi5; vehicle 0%, full acetylcholine response 100% | hit rate 0.14% among 360,000 | activation, % at 3 µM;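 active = activation above the run mean over all test wells plus 3 SD, cut at about 32% in these data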;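 note: peak over basal fluorescence ratio per well then scaled between controls; 0% = DMSO wells and 100% = acetylcholine at EC100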
# Active calls of the source: *.
SMILES,M5 ag,M5 PAM,CHRM4 antagonist,CHRM4 PAM,CHRM5 antagonist,CHRM4 agonist
O=C(CCn1cnc(-c2ccccc2)c1-c1ccccc1)N/N=C/c1ccc(O)cc1,-2.2,-3.7,-5.3,-1.0,4.7,-0.3
Cc1cc(C)cc(NC(=S)N2CCC(N(C)CC3CCCO3)CC2)c1 (stereo unspecified),-2.5,-4.1,-9.3,7.2,8.9,1.3
C[N+]1(CCOC(=O)C2(c3ccccc3)CCCC2)CCCCC1,-7.8,-17.3,97.4*,-26.1,97.9*,0.0
O=S(=O)(Nc1nc2ccccc2nc1NCCO)c1cccc(Cl)c1,-4.1,-2.6,28.7*,-14.3,-4.2,-1.5
Cc1cc(/C=N/NC(=O)c2ccsc2)c(C)n1-c1cnccn1,3.0,28.2*,9.5,7.4,0.1,1.2
CC(C)(C)c1ccc(C(=O)NCC2CCCN2S(=O)(=O)c2ccccc2)cc1 (stereo unspecified),0.1,-8.1,-16.3,4.2,1.6,4.6
CCCCCNC(=O)C(CCc1ccccc1)n1c(=O)c(-c2ccccc2)nc2ccccc21 (stereo unspecified),2.2,1.5,30.9*,-15.0,3.0,22.5
Fc1ccc(-c2csc3[n+]2CCS3)cc1,-15.9,2.8,-0.1,3.8,-1.4,-0.1
O=C(Cn1c(=O)n(-c2cccc(Cl)c2)c(=O)n1CC(=O)N1CCCCC1)N1CCCCC1,-2.2,-2.3,2.2,17.6,2.1,0.6
CCC(C)NC(=O)C1c2ccccc2C(=O)N1Cc1ccc(F)cc1 (stereo unspecified),-3.1,-2.7,-7.7,3.2,1.5,1.0
COc1cccc(COC(=O)C(Cc2ccccc2)NC(=O)c2ccco2)c1 (stereo unspecified),2.3,-5.8,4.4,-3.1,6.7,11.5
COc1ccccc1/C=C/C(=O)OCC(=O)c1c(N)n(C)c(=O)n(C)c1=O,1.7,19.4*,6.5,7.9,3.7,0.5
COc1ccc(Oc2ncnc3sccc23)cc1,-1.6,18.3*,-11.5,10.9,-7.5,2.0
CCn1cc(C(=O)NCCCOC)c(=O)c2cc(S(=O)(=O)N(C)C3CCCCC3)ccc21,-0.5,-4.8,-3.3,-2.9,-1.5,5.6
CSc1nsc(SC)c1-c1ccc(Cl)cc1,1.4,0.0,-15.6,3.1,-2.1,-2.0
NC1=NC[C@H](Cc2ccc(O)cc2)N1CCC12CC3CC(CC(C3)C1)C2,-11.7,-8.5,46.4*,-18.5,7.3,2.2
CCc1sc(C(=O)Nc2ncccc2O)cc1C,-5.1,-7.0,-5.4,20.4*,-2.0,-0.5
COCCCN1C(=O)C(CC(=O)NCc2cccs2)CC(C(=O)N(C(C)C)C(C)C)=C1C (stereo unspecified),0.2,-1.1,-3.5,-3.0,9.7,1.1
COc1ccc(/C=N/NC(=O)c2cccc([N+](=O)[O-])c2)cc1OC(=O)c1ccc(C)cc1,0.1,56.7*,-3.5,2.7,-0.9,-0.7
C/C(CS(=O)(=O)c1ccc(Cl)cc1)=N/NC(N)=S,2.9,4.2,-10.9,19.7*,-2.8,0.9
CC(=O)c1ccc(NC(=S)NCc2ccc(Cl)cc2Cl)cc1,8.0,-25.3,17.7,-18.4,29.2*,17.9
O=C(NCc1ccc(F)cc1F)[C@@H]1CCCN1C(=O)[C@@H]1CCCN1C(=O)c1ccc(Cl)cc1,-2.6,-2.7,2.3,-2.6,6.1,-0.5
C=C(C)Cn1c2ccc(NC(=O)NCCc3ccccc3)cc2c(=O)n1C,1.2,2.5,-1.6,2.3,1.9,0.9
Cc1ccc(NC(=O)CCNC(=O)c2ccco2)cc1F,-2.0,-1.1,4.1,2.9,12.8,0.4
O=C(COc1ccc(-c2ccccc2)cc1)NNC(=O)NC1CCCCC1,-1.7,-6.0,86.7*,-21.1,-2.4,2.7
SMILES,M5 ag,M5 PAM,CHRM4 antagonist,CHRM4 PAM,CHRM5 antagonist,CHRM4 agonist
C=C1C(=O)c2sccc2C(c2ccc(OC)c(OC)c2)C1COC(C)=O (stereo unspecified),8.2,8.5,30.2*,-1.4,9.4,3.6
COC(=O)c1ccc2nc(-c3ccc(F)cc3)c(Cc3cccc(F)c3)n2c1,-5.5,-23.6,5.8,-10.4,35.9*,3.6
Cc1sc2nc(C3CC3)nc(N3CCN(C(=O)c4ccc(Cl)cc4)CC3)c2c1C,-4.0,-6.7,-23.9,37.2*,10.5,-0.4
O=C(Cn1ncc2c([nH]c3ccccc32)c1=O)NCCc1ccc(Cl)cc1,-1.4,-5.4,3.6,-3.4,8.2,1.4
COc1ccc(Oc2cn[nH]c2-c2ccc(O)cc2O)cc1,5.9,2.1,11.3,12.8,0.5,6.5
Cc1c(C(=O)NCCC2=CCCCC2)oc2ccc(S(=O)(=O)N3CCC4(CC3)OCCO4)cc12,1.1,-18.5,34.1*,-22.2,21.5,15.2
C[C@@H]1CCCCO[C@H](CN(C)S(=O)(=O)c2cn(C)cn2)[C@@H](C)CN([C@H](C)CO)C(=O)c2cc(NC(=O)c3ccncc3)ccc2O1,1.2,6.0,-32.1,17.6*,-16.1,-0.1
CCOC(=O)c1ccc(N=c2sc(C(=O)OC)cc(=O)n2Cc2ccco2)cc1,-0.5,-5.8,-5.0,-4.7,1.9,1.6
CCN(CC)CCN1C(=O)c2ccccc2NC1c1ccccc1F (stereo unspecified),-6.8,-22.6,29.3*,-15.3,13.7,0.5
COc1ccc(S(=O)(=O)N2CCC(C(=O)NCC(=O)Nc3c(C)cccc3C)CC2)cc1OC,-0.5,4.2,-10.0,24.7*,-7.9,0.2
COc1ccc(N(C)S(=O)(=O)c2cccc(C(=O)OCC(=O)c3c(N)n(C)c(=O)n(C)c3=O)c2)cc1,4.8,-40.4,38.0*,-15.9,19.2,31.3
CCCN1CCN(C(=O)c2ccc3[nH]c(C)c(C)c3c2)CC1,-1.0,-1.1,-5.4,-2.4,5.5,0.8
COC(=O)c1ccc2nc(-c3ccccc3)c(Cc3cccc(F)c3)n2c1,-5.9,-24.2,8.0,0.1,9.8,-1.1
Cc1ccc(/C(O)=C2\C(=O)C(=O)N(CCN(C)C)C2c2ccccc2F)cc1 (stereo unspecified),-1.9,-2.5,7.4,3.1,7.0,0.6
O=[N+]([O-])c1ccc2c(c1)nnn2-c1ccccc1,-4.6,0.2,-0.1,-1.4,9.3,1.1
CCOC(=O)c1[nH]ncc1CN1CCCC(C(=O)c2cccc(OC(C)C)c2)C1 (stereo unspecified),-3.6,0.6,8.8,-4.2,4.9,0.3
CCCCn1nc(C(=O)N(C)CC(=O)Nc2ccc(F)c(F)c2F)ccc1=O,1.5,-3.5,1.1,-3.2,4.4,0.0
COc1cc(/C=C2/CC/C(=C/c3ccc(O)c(OC)c3)C2=O)ccc1O,24.6*,-21.3,8.6,-17.9,36.4*,15.6
CC(=O)c1ccc(NC(=O)Nc2ccc(Cl)cc2)cc1,10.2,-20.6,5.8,-14.5,24.0,27.5
